# Hits are enriched below; roughly 1.6% of the tested compounds scored in any of these assays.
# NOD2-RIPK2 inh: NOD2-RIPK2 binding disruptors in cells, primary screen, fluorescence, CHO cells, BLA complementation; CCF4 ratio; inhibition, % at 4.98 µM; 0.38% of 360,000 active; in the data active means inhibition above about 21%
# B2AR ag: beta2AR agonists driving receptor internalization, primary screen, cell-based, FAP fluorogen, flow cytometry; Beta-2 adrenergic receptor (Homo sapiens), P07550; Am2.2-beta2AR cells; response, % (concentration not given with the values); 0.43% of 340,000 active; AID 504454, 2011;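 active means response above a set limit, near 3 SD of response in nonfluorescent compounds, cut at about 42% in these data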
# ABHD5 PLIN5 PPI: ABHD5-PLIN5 interaction inhibitors, primary screen, cell lysate, split luciferase complementation, luminescence; 0.78% of 360,000 active; inhibition, % at 4 µM; Split G. princeps luciferase complementation, 4 h; Perilipin-5 (Homo sapiens) + 1-acylglycerol-3-phosphate O-acyltransferase ABHD5 (Homo …;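 active means inhibition above the mean inhibition across every tested compound plus 3 SD, cut at about 22% in these data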
# TLR4 MyD88 comp: inhibitors of TLR4-MyD88 association in cells, primary screen, cell-based, HeLa CL3-4, BLA complementation, FRET ratio | inhibition, % at 8.4 µM | 0.18% of 200,000 active | Toll-like receptor 4 (Homo sapiens) + Myeloid differentiation primary response protein … | HeLa CL3-4 TLR4/MyD88 BLA complementation; in the data active means inhibition above about 25%
# Dynein cargo inh: inhibitors of GR-EGFP nuclear translocation, primary screen, dynein cargo transport inhibitor project, imaging, high-content, 3617.4 mouse cells. z-score, hits read low. test concentration mostly 20 µM; stimulated with dexamethasone, 1 µM; stronger effect = lower value. AID 1381, 2008. 0.47% of 220,000 active;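 active means plate z-score of nuclear minus cytoplasmic receptor signal below a set negative limit, without overly bright fluorescence or cell loss, cut at about -3.5 in these data, passing the limit was not always enough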;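 further: z-score of nuclear minus cytoplasmic ring GR-EGFP intensity difference per well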
#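 Buffer or medium: tet-free, stripped-serum medium; reagent: dexamethasone at 1.0 µM final, 30 min; incubation: 48 h induction, 1 h compound, 30 min dex at 37 °C; measured by: formaldehyde fixation, Hoechst nuclear stain, 10x automated fluorescence imaging; read-out: nuclear-to-cytoplasmic GR-EGFP distribution per well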
# TLR9-MyD88 block: inhibitors of TLR9-MyD88 association in cells, primary screen, cell-based, CHO, BLA complementation, fluorescence; 0.21% of 340,000 active; CCF4 FRET ratio; AID 504734, 2011; Toll-like receptor 9 (Homo sapiens) + Myeloid differentiation primary response protein …; inhibition, % at 4.98 µM;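 active means inhibition above the mean over all tested compounds plus 3 SD, cut at about 21% in these data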
# B2AR ag CP1: beta2AR agonists via receptor internalization, confirmation, cell-based, FAP fluorogen, flow cytometry, single point, cherry pick 1; Am2.2-beta2AR cells, FAP surface receptor; stronger effect = lower value; 25% of 1,100 active; AID 540358, 2011; percent response (surface receptor), % at 10 µM; shares compounds with B2AR ag;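 active means surface receptor percent response at or below 58%, roughly 3 SD from nonfluorescent compounds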
# B2AR FAP counter: counter-screen for beta-2AR agonists: fluorescence in Am2.2 cells | shares compounds with B2AR ag | 1,100 tested, under 10 active | FAP fluorogen flow cytometry, fluorescence counterscreen; stronger effect = lower value | calls only at 10 µM;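 active means percent response below a set limit in fluorescence channel 1 and below 50% in channel 8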
# A number is an active result; n = inactive; x = not tested or not shown.
SMILES,NOD2-RIPK2 inh,B2AR ag,ABHD5 PLIN5 PPI,TLR4 MyD88 comp,Dynein cargo inh,TLR9-MyD88 block,B2AR ag CP1,B2AR FAP counter
O=C(c1cnn2c(C(F)(F)F)cc(-c3cccs3)nc12)N1CCCC1,n,n,n,x,n,n,x,x
CCCCn1c(N)c(N(CC)C(=O)c2ccc3c(c2)S(=O)(=O)c2ccccc2C3=O)c(=O)[nH]c1=O,n,55,n,n,n,n,n,n
CCCCCCCCCCOC(=O)Cn1c(COc2cccc(C)c2)[n+](C)c2ccccc21,n,n,n,x,x,n,n,n
Nc1c(Cl)cnn(-c2ccccc2)c1=O,n,n,n,x,x,x,n,n
CC(C)N1C(=O)S/C(=C/c2ccc3c(c2)n(C)c(=O)n3C)C1=O,n,n,n,n,n,n,x,x
CC(Oc1ccc(Cl)cc1Cl)c1nc(-c2ccc(NC(=O)c3ccco3)cc2)no1 (configuration not stated),n,66,n,n,n,n,n,n
CCOc1ccc(CNC(=O)c2ccc(NC(=O)C3=CSCCO3)cc2)cc1,n,105,n,x,x,n,21,n
CCN(CC)S(=O)(=O)c1cc(NC(=O)C2=COCCO2)ccc1Cl,n,115,n,x,x,n,24,n
CCN(C(=O)c1ccccc1)c1ccc([N+](=O)[O-])cc1,n,n,n,n,n,n,x,x
CCOC(=O)c1c(-c2ccccc2)csc1NC(=O)C1CCCO1 (configuration not stated),n,n,n,n,n,n,x,x
COc1ccc(Cc2c(C3CCCCC3)nc3ccc(Cl)cn23)c(C)c1,n,x,n,x,x,x,x,x
CCOC(=O)CSc1ccc(-c2nc3cc(C)c(C)cc3[nH]2)cn1,n,n,n,n,n,n,x,x
COc1ccc(CCN(C)Cc2c(O)ccc3cc(Br)ccc23)cc1OC,n,n,n,x,x,n,x,x
COc1ccc(-c2cc(C#N)nc(Oc3ccc(Cl)cc3)n2)cc1,n,n,n,n,n,n,x,x
CC(C)c1ccc(C2OCC(C)([N+](=O)[O-])CO2)cc1 (configuration not stated),n,n,n,x,x,n,x,x
COC(=O)NC1(C(F)(F)F)C(=O)Nc2c1c(=O)n(C)c(=O)n2C (configuration not stated),n,59,n,n,n,n,n,n
NS(=O)(=O)c1cccc(NC(=O)c2cccc(N3C(=O)c4ccccc4C3=O)c2)c1,n,n,n,x,x,n,n,n
CCCNC(C)C(=O)Nc1c(C)csc1C(=O)OC (configuration not stated),n,n,n,x,x,n,x,x
CSc1ncc2[nH]c(C(O)c3ccccc3)nc2n1 (configuration not stated),n,n,n,x,x,n,x,x
COc1cc2ncc(S(=O)(=O)c3ccccc3)c(N3CCCC(C)C3)c2cc1OC (configuration not stated),n,69,n,x,x,n,9.0,n
Cc1cc(CNC[C@H]2O[C@@H](n3cnc(C(N)=O)n3)[C@H](O)[C@@H]2O)c(C)n1-c1cccnc1,n,n,n,x,x,n,x,x
C#CCOCCOCCOCCNc1nc(N2CCN(C(=O)CCCCCCCCCCNC(=O)Cn3cc(C[C@@H](C)O)nn3)CC2)nc(N2CCN(C(=O)CCCCCCCCCCNC(=O)[C@H](CO)n3cc(CCCSC)nn3)CC2)n1,n,n,n,x,x,n,x,x
COc1ccc(CN(C)Cc2c(O)ccc3cc(Br)ccc23)cc1OC,n,43,n,x,x,n,n,n
Cc1ccc(Cn2nc(C)c(NC(=O)CSc3nc4c(c(C(F)(F)F)n3)CCc3ccccc3-4)c2C)cc1,n,46,n,n,n,n,n,n
FC(F)(F)c1ccccc1Cc1c(-c2cccc(Br)c2)nc2ccc(Br)cn12,n,x,n,x,x,x,x,x
SMILES,NOD2-RIPK2 inh,B2AR ag,ABHD5 PLIN5 PPI,TLR4 MyD88 comp,Dynein cargo inh,TLR9-MyD88 block,B2AR ag CP1,B2AR FAP counter
CCCc1ccc(C(O)c2ncc(-c3ccc(OC)cc3)[nH]2)cc1 (configuration not stated),n,x,n,x,x,x,x,x
CC(NC(=O)Cc1ccccc1)C(=O)O (configuration not stated),n,n,n,x,x,n,x,x
CCCCC(=O)Nc1ccc(S(=O)(=O)N2CCCCC2c2cccnc2)cc1 (configuration not stated),n,129,n,x,x,n,27,n
COc1cc(NC(=O)c2ccc(N)nc2)cc(C(=O)Nc2cccc(C(F)(F)F)c2)c1,n,43,n,x,n,n,n,n
Cc1ccccc1Cn1c(=N)n(CC(=O)c2ccc([N+](=O)[O-])cc2)c2ccccc21,n,55,n,n,n,n,22,n
COc1cc(NC(=O)c2csc(-c3ccncc3)n2)cc(C(=O)Nc2cccc(C(F)(F)F)c2)c1,n,60,n,x,n,n,n,n
NS(=O)(=O)c1ccc(Sc2nc3ccccc3s2)c([N+](=O)[O-])c1,n,n,n,x,n,n,x,x
CSc1cccc(NC(=O)CNS(=O)(=O)c2ccccc2)c1,n,n,n,x,x,n,x,x
O=C1C=C(NC2CCCC2)CC(c2ccccc2)C1 (configuration not stated),n,n,n,n,n,x,n,n
O=C(CC1Oc2ccccc2NC1=O)NCCc1ccccc1 (configuration not stated),n,44,n,n,n,n,n,n
CCCNC(=O)c1cc(C2CCCCN2C(=O)c2ccccc2)on1 (configuration not stated),n,x,n,x,x,x,x,x
O=C(COc1ccc2ccccc2c1Br)N1CCCCC1,n,n,n,x,x,n,x,x
CCOC(=O)[C@]12CCCC=C1N(Cc1ccco1)C(=O)[C@H](CC(=O)N1CCCCC1)C2,n,x,n,x,x,x,x,x
CC(C)C[C@H]1CN([C@@H](Cc2ccccc2)CN2CCC[C@H]2CN2C(=O)C(=O)NC[C@@H]2Cc2ccc(O)cc2)C(=O)C(=O)N1CCc1ccccc1,n,x,n,x,x,x,x,x
CCOC(=O)c1ccc(NC(=O)Cc2coc3cc4c(cc23)CCC4)cc1,n,69,n,n,n,n,45,n
Cc1ccc(Cc2c(C3CCCCC3)nc3cc(C)c(Br)c(C)n23)cc1,n,x,n,x,x,x,x,x
Cc1ccccc1OCc1nc(-c2ccc(NC(=O)c3cccs3)cc2)no1,n,n,n,n,n,n,n,n
COc1ccccc1C(=O)N1CCN(C(=O)[C@H]2O[C@@H](n3ccc(=O)[nH]c3=O)[C@H](O)[C@@H]2O)CC1,n,x,n,x,x,x,x,x
O=C1C(=NO)CC(c2ccccc2)N1c1ccccc1 (configuration not stated),n,n,n,x,x,n,x,x

# Assay outcomes from PubChem.
